Assay results: ChEMBL document CHEMBL1127469, “Decapeptide agonists of human C5a: the relationship between conformation and spasmogenic and platelet aggregatory activities” (J Med Chem, 1994)
Bridge positions count the residues as written; N and C are the ends. Peptide text beside a SMILES is read from it.

Assays:
Cavia porcellus [1] = organism: Cavia porcellus; assay: Platelet aggregation in guinea pig; assay type: functional
Method in brief: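 Platelet-rich plasma from arterial blood of anesthetized male Hartley guinea pigs, diluted to 3 × 10^8 platelets/mL in 0.39% sodium citrate. Peptides are serially diluted 1.5-fold and shaken with plasma and a 3 mm glass bead at 100 rpm, 5 min, 37 °C. Aggregation is scored visually at 40×. The threshold is the greatest dilution giving visible aggregation. At least three independent duplicate runs; C5a and C3a serve as standards.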

[2] = target: T1, C5a anaphylatoxin chemotactic receptor 1 (Homo sapiens) (UniProt P21730); assay: Pharmacological activity against C5a receptor in human fetal artery
T1 sequence (whole entry): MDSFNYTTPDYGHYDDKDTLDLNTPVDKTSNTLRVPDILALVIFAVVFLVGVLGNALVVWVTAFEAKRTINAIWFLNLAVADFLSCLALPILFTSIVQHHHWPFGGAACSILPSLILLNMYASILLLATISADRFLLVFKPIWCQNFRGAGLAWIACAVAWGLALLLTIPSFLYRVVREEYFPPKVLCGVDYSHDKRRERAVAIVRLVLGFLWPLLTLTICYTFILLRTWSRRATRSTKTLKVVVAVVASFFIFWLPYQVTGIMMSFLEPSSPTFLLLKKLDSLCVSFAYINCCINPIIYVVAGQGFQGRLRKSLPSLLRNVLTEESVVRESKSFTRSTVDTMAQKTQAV
Method in brief: (§1)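 Isometric contraction of tissue strips in 2 mL organ baths of Krebs-Ringers solution, 37 °C, pH 7.4, gassed with 95% O2/5% CO2, equilibrated 1 h. Tachyphylaxis prevents cumulative curves, so each strip gets one peptide concentration, then histamine 10 μM. Response is taken as % of the histamine maximum. EC50 comes from probit analysis, reported as pD2 (-log EC50, M), mean ± SE.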

Homo sapiens = organism: Homo sapiens; assay: Effective dose required for smooth muscle contraction in human fetal artery; assay type: functional; conditions: Muscle tissue; method in brief: as §1
Cavia porcellus [3] = organism: Cavia porcellus; assay: Effective dose required for smooth muscle contraction in Guinea pig lung parenchyma; assay type: functional; method in brief: as §1
[4] = test system: C5a anaphylatoxin chemotactic receptor 1 (Cavia porcellus); assay: Tested for pharmacological activity against C5a receptor in Guinea pig lung parenchyma
Cavia porcellus [5] = organism: Cavia porcellus; assay: Effective dose required for smooth muscle contraction in guinea pig ileum; assay type: functional; conditions: Muscle tissue; method in brief: as §1
[6] = target: T2, C5a anaphylatoxin chemotactic receptor 1 (Cavia porcellus) (UniProt O70129); assay: Pharmacological activity against C5a receptor in guinea pig ileum; assay type: tissue-based; method in brief: as §1
T2 sequence (whole entry): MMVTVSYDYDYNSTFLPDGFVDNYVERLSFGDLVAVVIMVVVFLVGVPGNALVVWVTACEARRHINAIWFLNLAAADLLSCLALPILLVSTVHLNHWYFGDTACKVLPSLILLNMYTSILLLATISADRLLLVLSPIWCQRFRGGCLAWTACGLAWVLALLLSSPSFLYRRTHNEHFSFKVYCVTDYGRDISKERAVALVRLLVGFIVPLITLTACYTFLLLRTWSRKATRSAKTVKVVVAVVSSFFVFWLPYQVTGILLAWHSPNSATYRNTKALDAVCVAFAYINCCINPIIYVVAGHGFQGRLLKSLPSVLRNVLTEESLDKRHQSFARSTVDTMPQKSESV

EC50 (Homo sapiens) [µM] | EC50 (Cavia porcellus [3]) [µM] | EC50 (Cavia porcellus [5]) [µM] | Molecule | Platelet aggregation (Cavia porcellus [1]) [µM] | pD2 [2] | pD2 [4] | pD2 [6]
> 1000 |  |  | CSCC[C@H](NC(=O)[C@H](CC(=O)O)NC(=O)[C@H](CCCCN)NC(=O)[C@H](Cc1ccccc1)NC(=O)[C@H](CO)NC(=O)[C@@H](N)Cc1ccc(O)cc1)C(=O)N[C@@H](CCC(N)=O)C(=O)N[C@@H](CC(C)C)C(=O)N1CCC[C@H]1C(=O)N[C@@H](CCCN=C(N)N)C(=O)O | 225 | < 3 |  | 
12.2 |  |  | CSCC[C@H](NC(=O)[C@H](CC(=O)O)NC(=O)[C@H](CCCCN)NC(=O)[C@H](Cc1ccccc1)NC(=O)[C@H](CO)NC(=O)[C@@H](N)Cc1ccc(O)cc1)C(=O)N[C@@H](CCC(N)=O)C(=O)N[C@@H](CC(C)C)C(=O)N[C@H](C)C(=O)N[C@@H](CCCN=C(N)N)C(=O)O | 20 | 5.42 |  | 
40 |  |  | CSCC[C@H](NC(=O)CNC(=O)[C@H](CCCCN)NC(=O)[C@H](Cc1ccccc1)NC(=O)[C@H](CO)NC(=O)[C@@H](N)Cc1ccc(O)cc1)C(=O)N[C@@H](CC(C)C)C(=O)N[C@@H](CC(C)C)C(=O)NCC(=O)N[C@H](CCCN=C(N)N)C(=O)O |  | 4.43 |  | 
4.9 | 15.1 | 26.8 | CSCC[C@H](NC(=O)CNC(=O)[C@H](CCCCN)NC(=O)[C@H](Cc1ccccc1)NC(=O)[C@H](CO)NC(=O)[C@@H](N)Cc1ccc(O)cc1)C(=O)N[C@@H](CC(C)C)C(=O)N[C@@H](CC(C)C)C(=O)NCC(=O)N[C@@H](CCCN=C(N)N)C(=O)O | 10.5 | 5.34 | 5 | 4.61
122 |  |  | CSCC[C@H](NC(=O)[C@H](CC(=O)O)NC(=O)[C@H](CCCCN)NC(=O)[C@H](Cc1ccccc1)NC(=O)[C@H](CO)NC(=O)[C@@H](N)Cc1ccc(O)cc1)C(=O)N[C@@H](CCC(N)=O)C(=O)N[C@@H](CC(C)C)C(=O)N[C@@H](C)C(=O)N[C@@H](CCCN=C(N)N)C(=O)O | 34 | 4.04 |  | 
> 1000 |  |  | CSCC[C@H](NC(=O)[C@H](CC(=O)O)NC(=O)[C@H](CCCCN)NC(=O)[C@H](Cc1ccccc1)NC(=O)[C@H](CO)NC(=O)[C@@H](N)Cc1ccc(O)cc1)C(=O)N1CCC[C@H]1C(=O)N[C@@H](C)C(=O)NCC(=O)N[C@@H](CCCN=C(N)N)C(=O)O | 101 | < 3 |  | 
1.74 |  | 26.6 | CC(C)C[C@H](NC(=O)[C@@H]1CCCN1C(=O)[C@H](C)NC(=O)[C@H](CC(=O)O)NC(=O)[C@H](CCCCN)NC(=O)[C@H](Cc1ccccc1)NC(=O)[C@H](CO)NC(=O)[C@@H](N)Cc1ccc(O)cc1)C(=O)NCC(=O)N[C@@H](CCCN=C(N)N)C(=O)O | 7.4 | 6.11 |  | 4.79
1.13 | 8.1 | 11.5 | CSCC[C@H](NC(=O)[C@H](CC(=O)O)NC(=O)[C@H](CCCCN)NC(=O)[C@H](Cc1ccccc1)NC(=O)[C@H](CO)NC(=O)[C@@H](N)Cc1ccc(O)cc1)C(=O)N1CCC[C@H]1C(=O)N[C@@H](CC(C)C)C(=O)NCC(=O)N[C@@H](CCCN=C(N)N)C(=O)O | 6.3 | 6.18 |  | 5.14
 |  |  | C[C@H](NC(=O)[C@@H]1CCCN1C(=O)[C@H](CCS)NC(=O)[C@H](CC(=O)O)NC(=O)[C@H](CCCCN)NC(=O)[C@H](Cc1ccccc1)NC(=O)[C@H](CO)NC(=O)[C@@H](N)Cc1ccc(O)cc1)C(=O)N[C@H](C)C(=O)N[C@@H](CCCN=C(N)N)C(=O)O |  | 4.86 |  | 
26.6 |  |  | CC(C)C[C@H](NC(=O)[C@@H]1CCCN1C(=O)[C@H](CS)NC(=O)[C@H](CC(=O)O)NC(=O)[C@H](CCCCN)NC(=O)[C@H](Cc1ccccc1)NC(=O)[C@H](CO)NC(=O)[C@@H](N)Cc1ccc(O)cc1)C(=O)N[C@@H](CS)C(=O)N[C@@H](CCCN=C(N)N)C(=O)O (H-YSFKDCPLCR-OH) | 4.1 | 4.67 |  | 
162 |  |  | CC(C)C[C@@H]1NC(=O)[C@@H]2CCCN2C(=O)[C@@H](NC(=O)[C@H](CC(=O)O)NC(=O)[C@H](CCCCN)NC(=O)[C@H](Cc2ccccc2)NC(=O)[C@H](CO)NC(=O)[C@@H](N)Cc2ccc(O)cc2)CSSC[C@@H](C(=O)N[C@@H](CCCN=C(N)N)C(=O)O)NC1=O (H-YSFKDCPLCR-OH; disulfide 6-9) | >410 | < 4 |  | 
 |  |  | H-ISFKDMQLGR-OH | 86.3 |  |  | 
2.04 |  |  | H-YSFKDCPLGR-OH | 2.3 | 5.79 |  | 
25.1 |  |  | H-YSFKDMPPGR-OH | 80 | 4.68 |  | 
11.2 | 28.4 | 37.5 | H-YSFKDMQLGR-OH | 22.9 | 5.05 |  | 4.51
48 |  | 344 | H-YSFKDMQPGR-OH | 500 | 4.4 |  | 3.64
6.6 | 22.1 | 18.1 | H-YSFKGLLLGR-OH | 21 | 5.21 |  | 4.74
0.59 |  |  | H-YSFKGMPLGR-OH | 6.3 | 6.23 |  | 
